In assay [1] the target is Casein kinase I isoform gamma-1 (Homo sapiens) (UniProt Q9HCP0). Kind of assay: Inhibition of human recombinant CK1g1 at 40 nM related to control ULK1.
Assay [2] concerns the target T1, Ephrin type-A receptor 1 (Homo sapiens) (UniProt P21709).
T1 sequence (whole entry): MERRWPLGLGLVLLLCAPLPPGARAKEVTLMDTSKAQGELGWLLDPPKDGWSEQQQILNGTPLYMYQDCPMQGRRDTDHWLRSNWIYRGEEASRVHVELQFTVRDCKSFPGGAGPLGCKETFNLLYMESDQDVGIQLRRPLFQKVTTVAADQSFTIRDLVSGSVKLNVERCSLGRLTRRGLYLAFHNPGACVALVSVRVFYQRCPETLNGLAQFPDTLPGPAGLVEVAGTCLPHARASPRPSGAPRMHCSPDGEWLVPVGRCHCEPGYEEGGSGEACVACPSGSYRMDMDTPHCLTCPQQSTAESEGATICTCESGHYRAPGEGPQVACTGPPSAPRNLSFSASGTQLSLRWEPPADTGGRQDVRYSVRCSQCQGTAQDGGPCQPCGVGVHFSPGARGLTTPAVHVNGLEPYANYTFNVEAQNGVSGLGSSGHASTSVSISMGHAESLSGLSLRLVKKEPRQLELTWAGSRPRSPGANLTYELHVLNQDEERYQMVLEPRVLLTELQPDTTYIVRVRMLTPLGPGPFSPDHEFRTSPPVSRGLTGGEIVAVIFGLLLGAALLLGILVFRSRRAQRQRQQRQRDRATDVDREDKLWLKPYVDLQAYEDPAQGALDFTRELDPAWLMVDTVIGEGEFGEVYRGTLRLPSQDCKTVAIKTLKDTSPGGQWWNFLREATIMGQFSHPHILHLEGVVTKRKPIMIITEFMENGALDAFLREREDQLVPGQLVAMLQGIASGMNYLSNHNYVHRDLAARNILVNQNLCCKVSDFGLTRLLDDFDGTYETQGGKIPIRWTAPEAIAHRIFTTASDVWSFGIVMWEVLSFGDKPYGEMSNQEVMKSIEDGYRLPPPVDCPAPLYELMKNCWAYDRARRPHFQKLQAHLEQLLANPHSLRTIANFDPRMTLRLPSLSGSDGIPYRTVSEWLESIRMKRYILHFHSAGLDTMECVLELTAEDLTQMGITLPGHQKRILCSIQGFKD
Kind of assay: Inhibition of human recombinant EphA1 at 40 nM related to control ULK1.

The target of assay [3] is NT-3 growth factor receptor (Homo sapiens) (UniProt Q16288). Description: Inhibition of human recombinant TRKC at 40 nM related to control ULK1.
Assay [4] has as its target T2, Myotonin-protein kinase (Homo sapiens) (UniProt Q09013).
T2 sequence (whole entry): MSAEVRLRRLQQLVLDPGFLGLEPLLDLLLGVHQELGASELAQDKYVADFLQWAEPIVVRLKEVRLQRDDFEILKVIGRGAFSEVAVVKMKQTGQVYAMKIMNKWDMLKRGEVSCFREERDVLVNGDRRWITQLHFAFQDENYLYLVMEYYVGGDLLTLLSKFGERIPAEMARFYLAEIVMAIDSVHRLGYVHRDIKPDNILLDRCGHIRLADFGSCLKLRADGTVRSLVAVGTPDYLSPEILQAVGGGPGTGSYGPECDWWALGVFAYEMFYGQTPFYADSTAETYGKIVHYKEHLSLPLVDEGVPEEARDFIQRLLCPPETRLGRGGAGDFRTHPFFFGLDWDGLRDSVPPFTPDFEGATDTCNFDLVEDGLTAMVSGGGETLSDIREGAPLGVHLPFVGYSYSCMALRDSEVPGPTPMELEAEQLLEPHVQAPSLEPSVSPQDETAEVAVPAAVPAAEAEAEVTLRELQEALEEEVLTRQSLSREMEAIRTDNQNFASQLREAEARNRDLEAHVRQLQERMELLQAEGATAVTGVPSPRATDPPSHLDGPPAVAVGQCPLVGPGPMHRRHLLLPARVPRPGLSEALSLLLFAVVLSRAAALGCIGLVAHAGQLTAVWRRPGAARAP
Description: Inhibition of human recombinant DMPK1 at 500 nM in presence of ATP by radiometric assay relative to control.

For assay [5], the target named is T3, Eukaryotic translation initiation factor 2-alpha kinase 3 (Homo sapiens) (UniProt Q9NZJ5).
T3 sequence (whole entry): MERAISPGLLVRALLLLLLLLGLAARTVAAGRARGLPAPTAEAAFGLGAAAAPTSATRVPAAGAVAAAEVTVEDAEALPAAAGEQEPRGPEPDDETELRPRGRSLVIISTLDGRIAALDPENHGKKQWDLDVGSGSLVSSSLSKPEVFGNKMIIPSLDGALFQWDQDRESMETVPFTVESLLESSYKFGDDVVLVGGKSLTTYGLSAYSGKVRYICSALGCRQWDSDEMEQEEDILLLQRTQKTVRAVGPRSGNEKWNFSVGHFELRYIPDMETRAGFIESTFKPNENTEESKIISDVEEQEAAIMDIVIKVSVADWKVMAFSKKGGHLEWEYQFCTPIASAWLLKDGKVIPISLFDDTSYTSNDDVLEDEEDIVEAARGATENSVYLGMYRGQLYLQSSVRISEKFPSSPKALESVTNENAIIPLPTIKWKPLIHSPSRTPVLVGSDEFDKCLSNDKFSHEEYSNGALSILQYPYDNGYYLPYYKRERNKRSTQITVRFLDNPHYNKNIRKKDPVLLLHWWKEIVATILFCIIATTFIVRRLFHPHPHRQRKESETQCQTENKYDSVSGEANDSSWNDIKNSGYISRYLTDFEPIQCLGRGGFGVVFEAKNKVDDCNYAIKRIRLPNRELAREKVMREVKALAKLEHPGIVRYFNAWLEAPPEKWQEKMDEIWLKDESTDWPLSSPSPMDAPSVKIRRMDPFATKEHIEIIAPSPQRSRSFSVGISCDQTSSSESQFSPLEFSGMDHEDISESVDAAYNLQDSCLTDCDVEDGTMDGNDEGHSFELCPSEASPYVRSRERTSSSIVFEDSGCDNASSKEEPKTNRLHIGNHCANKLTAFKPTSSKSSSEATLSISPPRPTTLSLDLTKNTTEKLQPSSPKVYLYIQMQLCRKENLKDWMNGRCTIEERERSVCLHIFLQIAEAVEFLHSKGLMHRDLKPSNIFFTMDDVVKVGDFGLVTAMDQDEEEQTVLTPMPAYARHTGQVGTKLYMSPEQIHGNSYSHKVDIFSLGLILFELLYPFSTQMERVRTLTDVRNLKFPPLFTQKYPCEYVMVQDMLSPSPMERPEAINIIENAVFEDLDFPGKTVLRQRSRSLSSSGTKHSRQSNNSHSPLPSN
Kind of assay: Inhibition of human recombinant PEK at 500 nM related to control ULK1.

Assay [6] has as its target Tyrosine-protein kinase receptor UFO (Homo sapiens) (UniProt P30530). Kind of assay: Inhibition of human recombinant AXL at 15 nM related to control ULK1. The procedure, abridged:
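Panel of 327 recombinant human kinases, each assayed in vitro by radiometric activity assay in duplicate at a single inhibitor concentration per compound, chosen with reference to its ULK1 inhibition. Activity remaining was expressed as percent of vehicle control, and percent inhibition was calculated as 100 minus percent activity remaining.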

Sequence of NT-3 growth factor receptor (Homo sapiens) (Q16288 32-839 limits assumed): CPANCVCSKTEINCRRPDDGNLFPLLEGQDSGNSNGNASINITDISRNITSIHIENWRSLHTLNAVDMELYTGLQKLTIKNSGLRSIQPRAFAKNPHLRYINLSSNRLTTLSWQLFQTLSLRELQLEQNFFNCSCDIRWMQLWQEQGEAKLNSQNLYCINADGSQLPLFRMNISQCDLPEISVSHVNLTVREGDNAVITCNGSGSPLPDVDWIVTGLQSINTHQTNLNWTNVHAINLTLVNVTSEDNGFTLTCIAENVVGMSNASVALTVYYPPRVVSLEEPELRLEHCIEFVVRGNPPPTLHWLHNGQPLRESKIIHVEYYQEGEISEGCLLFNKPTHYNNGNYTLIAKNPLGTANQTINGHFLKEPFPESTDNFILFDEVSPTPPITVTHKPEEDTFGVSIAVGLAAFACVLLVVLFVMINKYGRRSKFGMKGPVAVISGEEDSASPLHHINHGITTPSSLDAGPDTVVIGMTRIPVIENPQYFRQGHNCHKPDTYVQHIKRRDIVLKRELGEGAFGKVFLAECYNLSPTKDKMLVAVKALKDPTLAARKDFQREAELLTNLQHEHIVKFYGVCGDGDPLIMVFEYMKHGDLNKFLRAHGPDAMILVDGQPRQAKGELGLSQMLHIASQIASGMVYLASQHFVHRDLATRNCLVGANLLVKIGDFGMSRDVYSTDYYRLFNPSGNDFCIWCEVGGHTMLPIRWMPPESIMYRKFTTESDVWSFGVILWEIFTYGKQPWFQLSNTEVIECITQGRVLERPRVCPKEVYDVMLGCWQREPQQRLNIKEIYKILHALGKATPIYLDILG
Sequence of Casein kinase I isoform gamma-1 (Homo sapiens) (Q9HCP0 whole entry, looked up, canonical isoform): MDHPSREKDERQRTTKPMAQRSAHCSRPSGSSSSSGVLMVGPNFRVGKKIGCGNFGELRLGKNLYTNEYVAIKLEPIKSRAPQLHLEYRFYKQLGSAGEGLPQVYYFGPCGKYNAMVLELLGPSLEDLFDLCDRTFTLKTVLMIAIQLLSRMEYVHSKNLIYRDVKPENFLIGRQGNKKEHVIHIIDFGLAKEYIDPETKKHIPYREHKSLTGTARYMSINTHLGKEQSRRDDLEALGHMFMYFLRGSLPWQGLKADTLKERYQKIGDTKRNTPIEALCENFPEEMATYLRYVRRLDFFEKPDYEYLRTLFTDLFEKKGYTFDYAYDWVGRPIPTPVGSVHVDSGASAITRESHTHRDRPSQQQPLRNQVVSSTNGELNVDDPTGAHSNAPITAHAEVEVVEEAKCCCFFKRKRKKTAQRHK
Sequence of Tyrosine-protein kinase receptor UFO (Homo sapiens) (P30530 whole entry): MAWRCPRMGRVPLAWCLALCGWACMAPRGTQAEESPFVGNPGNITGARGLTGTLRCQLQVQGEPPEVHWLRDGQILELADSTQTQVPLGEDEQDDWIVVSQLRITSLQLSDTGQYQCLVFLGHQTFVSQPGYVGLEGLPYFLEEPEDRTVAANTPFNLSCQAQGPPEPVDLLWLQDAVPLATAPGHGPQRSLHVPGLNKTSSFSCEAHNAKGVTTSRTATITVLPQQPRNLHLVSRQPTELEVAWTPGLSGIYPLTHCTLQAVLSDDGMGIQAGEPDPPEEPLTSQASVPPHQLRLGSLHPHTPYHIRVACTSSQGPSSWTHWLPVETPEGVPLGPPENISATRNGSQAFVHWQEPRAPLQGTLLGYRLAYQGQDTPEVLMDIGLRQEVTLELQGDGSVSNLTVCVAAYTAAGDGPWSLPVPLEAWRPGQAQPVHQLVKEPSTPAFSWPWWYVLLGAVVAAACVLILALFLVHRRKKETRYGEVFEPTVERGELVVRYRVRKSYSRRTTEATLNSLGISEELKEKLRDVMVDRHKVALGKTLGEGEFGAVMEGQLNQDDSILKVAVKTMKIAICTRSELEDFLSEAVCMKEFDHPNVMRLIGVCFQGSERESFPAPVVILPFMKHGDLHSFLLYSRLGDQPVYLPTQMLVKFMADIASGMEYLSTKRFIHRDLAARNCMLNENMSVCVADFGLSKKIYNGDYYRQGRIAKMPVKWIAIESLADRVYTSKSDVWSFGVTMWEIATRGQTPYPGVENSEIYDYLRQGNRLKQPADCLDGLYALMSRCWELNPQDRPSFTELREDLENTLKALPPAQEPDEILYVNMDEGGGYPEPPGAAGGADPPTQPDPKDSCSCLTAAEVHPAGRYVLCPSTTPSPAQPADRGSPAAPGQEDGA

On to `O=C(N[C@@H](C1CC1)C(F)(F)F)c1cc(-c2cnn3cc(-c4ccc(F)cc4)cnc23)cs1`, for which the fold change (FC) in assay [1], in assay [2] and in assay [3] was 0 in each case.

Consider `CNC(=O)c1ccccc1Oc1nc(Nc2cc(OC)c(OC)c(OC)c2)ncc1Br`, for which, in assay [4], the inhibition came out at 0%. Moreover, the fold change (FC) in assay [5] worked out at 0.

Take `CC(C)[C@H](NC(=O)c1cc(-c2cnn3cc(-c4ccc(OCCN5CCCCC5)cc4)cnc23)cs1)C(F)(F)F`: the fold change (FC) in assay [6] was determined as 0.13.

These data come from ChEMBL document CHEMBL5653631, “A Potent and Selective ULK1 Inhibitor Suppresses Autophagy and Sensitizes Cancer Cells to Nutrient Stress” (iScience, 2018).
